Results from different studies.
Target: Cyclin-dependent kinase 3 (CDK3, Homo sapiens, UniProt Q00526)

O=C(NCCCN1CCOCC1)c1ccc(Nc2ncc(Cl)c(-c3ccc(Cl)s3)n2)cc1
remaining binding (binding, competition with immobilised ligand; 1 µM): 44%

Nc1ncc2c(n1)-c1c([nH]c3ccc(C#CC4CC4)cc13)CCCC2
remaining binding (binding, competition with immobilised ligand; 1 µM): 77%

C[C@H](c1ccnc(Nc2nc3ccc(-c4cc(N(C)C)ncn4)cc3[nH]2)c1)N1CCN(C(=O)CC(F)(F)F)CC1
remaining binding (cell-free assay, competition with immobilised ligand; 0.1 µM): 100%

FC(F)(F)Oc1cccc(-c2cnc3ccc(-c4ccncc4)nn23)c1
remaining binding (cell-free assay, competition with immobilised ligand; 5 µM): 79%

C[C@@H]1CN(c2ccc3ncc(-c4ccc5[nH]nc(C6CC6)c5c4)n3n2)C[C@H](C)O1
remaining binding (binding, competition with immobilised ligand; 50 nM): 100%

C[C@@H](c1cccc(C#N)c1)n1cc(Cl)cc(C(N)=O)c1=N
remaining binding (cell-free assay, competition with immobilised ligand; 1 µM): 100%

CC(C)(C)c1ccc(-c2nc(CBr)nn2-c2cccc(O)c2)cc1
remaining binding (cell-free assay, competition with immobilised ligand; 10 µM): 100%

c1cnn2ncc(-c3ccnc(N4CCC45COC5)n3)c2c1
remaining binding (binding; 1 µM): 74%

CC(=O)N1CCC(c2ccc(C(=O)NC3=NCCN3)cc2C(F)(F)F)CC1
remaining binding (cell-free assay, competition with immobilised ligand; 1 µM): 100%

CC1CCCN1c1nccc(-c2cnn3ncccc23)n1 (stereo not drawn)
remaining binding (binding; 1 µM): 100%

Cc1c(NC(=O)c2cc(C(N)=O)nc3cc(F)ccc23)c(C(F)(F)F)nn1Cc1ccc(C#N)cc1
remaining binding (cell-free assay, competition with immobilised ligand; 1 µM): 95%

CCN1CCN(Cc2ccc(C(=O)Nc3ccc(C)c(Oc4ccc5c(c4)CC(=O)N5)c3)cc2C(F)(F)F)CC1
remaining binding (binding, competition with immobilised ligand; 1 µM): 100%

O=C(Nc1c[nH]nc1C(=O)NC1CCNCC1)c1cc(F)cc(F)c1
remaining binding (binding, competition with immobilised ligand; 1 µM): 91%

CN(CCCC(F)(F)F)c1nccc(-c2cnn3ncccc23)n1
remaining binding (binding; 1 µM): 100%

O=C(c1ccc(Nc2nccc(-c3cc4ccccc4s3)n2)cc1)N1CCC(N2CCCC2)CC1
remaining binding (binding, competition with immobilised ligand; 1 µM): 98%

COc1cnc(Nc2cccc(S(N)(=O)=O)c2)nc1N1CCN(c2ccccc2)C(=O)C1
remaining binding (binding, competition with immobilised ligand; 1 µM): 99%

O=C(NCCCN1CCOCC1)c1ccc(Nc2nccc(-c3cc4ccccc4s3)n2)cc1
remaining binding (binding, competition with immobilised ligand; 1 µM): 95%

CCC(=O)N[C@H]1CC[C@@H](C(=O)N(C)c2ccc(-c3nc4ccccc4o3)cc2)C1
remaining binding (cell-free assay, competition with immobilised ligand; 1 µM): 98%

F[C@@H]1CCN(c2nccc(-c3cnn4ncccc34)n2)C1
remaining binding (binding; 1 µM): 100%

CCCOc1ccc([C@H]2[C@H](C(=O)O)[C@@H](c3ccc4c(c3)OCO4)CN2CC(=O)Nc2c(CC)cccc2CC)cc1
remaining binding (cell-free assay, competition with immobilised ligand; 1 µM): 95%

CN(C)c1nccc(-c2cnn3ncccc23)n1
remaining binding (binding; 1 µM): 78%
